Measurements reported in ChEMBL document CHEMBL3808362, “Affinity-Guided Design of Caveolin-1 Ligands for Deoligomerization” (J Med Chem, 2016).
Activity calls are given as the source filed them. No cut-off for these calls is given here. Peptide text beside a SMILES is read from it.

Assays:
[1] = target: Albumin (Bos taurus, UniProt P02769); test: Binding affinity to rhodamine-labeled bovine serum albumin by SPOT screening assay; type: ADME; conditions: cattle, isolated protein
Procedure, shortened: (§1)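 Peptides synthesized on cellulose SPOT arrays with a double β-Ala linker, screened in duplicate sheets against rhodamine-labeled protein. Sheets were washed and blocked, and SPOT fluorescence was quantified as relative apparent binding. Signal from blank linker-only SPOTs was subtracted on each sheet.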

[2] = target: T1, Caveolin-1 (Homo sapiens) (UniProt Q03135); test: Inhibition of oligomerization of human soluble full length variant CAV at 10 uM by dynamic light scattering analysis
T1 sequence (whole entry): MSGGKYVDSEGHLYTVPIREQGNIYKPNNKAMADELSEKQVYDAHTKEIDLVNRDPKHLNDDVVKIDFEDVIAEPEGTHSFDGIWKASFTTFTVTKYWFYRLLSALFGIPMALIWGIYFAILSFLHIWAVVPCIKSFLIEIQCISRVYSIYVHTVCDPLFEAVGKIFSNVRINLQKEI
Procedure, shortened: (§2)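 Soluble full-length CAV variant (CAV(FLV)) forms oligomers spontaneously. These were incubated with peptide, and particle size was measured by dynamic light scattering as average diameter and polydispersity. For line 7, incubation was under reducing conditions to disrupt the peptide's disulfide dimerization.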

[3] = target: T1, Caveolin-1 (Homo sapiens); test: Inhibition of oligomerization of human soluble full length variant CAV by dynamic light scattering analysis
Procedure, shortened: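 CAV(FLV) oligomers were incubated with varied peptide concentrations. Dose dependence was followed by dynamic light scattering as the diameter of separate oligomeric peaks.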

[4] = species on record: Gallus gallus; test: Binding affinity to rhodamine-labeled hen egg white lysozyme by SPOT screening assay; procedure, shortened: as §1
[5] = species on record: Homo sapiens; test: Binding affinity to rhodamine-labeled casein (unknown origin) by SPOT screening assay; procedure, shortened: as §1
[6] = target: T1, Caveolin-1 (Homo sapiens); test: Binding affinity to rhodamine-labeled human CAV (1 to 104 residues) expressed in Escherichia coli BL21-DE3 by SPOT screening assay; procedure, shortened: as §1
[7] = target: T1, Caveolin-1 (Homo sapiens); test: Inhibition of oligomerization of human soluble full length variant CAV at 10 uM by dynamic light scattering analysis in presence of TCEP; procedure, shortened: as §2
[8] = target: T2, Caveolin-1 (Homo sapiens, UniProt Q03135); test: Binding affinity to human CAV (1 to 104 residues) expressed in Escherichia coli BL21-DE3 by isothermal titration calorimetric analysis
T2 sequence (Q03135 whole entry): T1 sequence (whole entry)

Sequence of Albumin (P02769 whole entry): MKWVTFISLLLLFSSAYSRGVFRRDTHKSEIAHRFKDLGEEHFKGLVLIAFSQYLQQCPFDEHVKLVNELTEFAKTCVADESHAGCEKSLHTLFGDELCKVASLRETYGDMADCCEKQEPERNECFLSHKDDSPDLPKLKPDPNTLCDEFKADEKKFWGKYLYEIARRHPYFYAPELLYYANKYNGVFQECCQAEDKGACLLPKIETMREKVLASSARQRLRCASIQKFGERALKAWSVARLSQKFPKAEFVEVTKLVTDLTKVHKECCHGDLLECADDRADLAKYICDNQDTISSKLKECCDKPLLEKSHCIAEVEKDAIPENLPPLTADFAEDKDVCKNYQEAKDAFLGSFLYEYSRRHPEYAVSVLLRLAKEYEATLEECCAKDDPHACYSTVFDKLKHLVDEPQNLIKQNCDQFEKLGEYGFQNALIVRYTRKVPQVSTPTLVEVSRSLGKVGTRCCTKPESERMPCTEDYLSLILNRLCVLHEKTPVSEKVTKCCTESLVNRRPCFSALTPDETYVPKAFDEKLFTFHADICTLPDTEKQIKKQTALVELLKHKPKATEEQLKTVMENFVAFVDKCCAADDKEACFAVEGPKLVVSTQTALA

SMILES: CSCC[C@H](NC(=O)[C@H](Cc1c[nH]c2ccccc12)NC(=O)[C@H](CO)NC(=O)[C@@H](N)CS)C(=O)N[C@@H](CCCNC(=N)N)C(=O)N[C@@H](CC(C)C)C(=O)N[C@@H](CCCCN)C(=O)O (H-CSWMRLK-OH)
- Activity [1]: Not Active
- inhibition [2]: Active
- inhibition [3]: Dose-dependent effect
- Activity [4]: inactive
- Activity [5]: inactive
- Activity [6]: Active
- inhibition [7]: inactive

SMILES: CSCC[C@H](NC(=O)[C@H](CO)NC(=O)CNC(=O)[C@H](Cc1c[nH]c2ccccc12)NC(=O)[C@H](CCCNC(=N)N)NC(=O)[C@H](CCC(=O)O)NC(=O)[C@H](CC(C)C)NC(=O)[C@H](CCC(=O)O)NC(=O)[C@H](CCSC)NC(=O)[C@H](CC(C)C)NC(=O)[C@@H](N)CCC(=O)O)C(=O)N[C@@H](CC(C)C)C(=O)N[C@@H](CCCCN)C(=O)N[C@@H](CS)C(=O)N[C@@H](Cc1ccccc1)C(=O)O (H-ELMELERWGSMLKCF-OH)
- Activity [6]: Active

SMILES: CSCC[C@H](NC(=O)[C@H](CO)NC(=O)CNC(=O)[C@H](Cc1c[nH]c2ccccc12)NC(=O)[C@@H](N)CCCNC(=N)N)C(=O)N[C@@H](CC(C)C)C(=O)N[C@@H](CCCCN)C(=O)N[C@@H](CS)C(=O)N[C@@H](Cc1ccccc1)C(=O)O (H-RWGSMLKCF-OH)
- Activity [6]: Active

SMILES: CC[C@H](C)[C@H](NC(=O)[C@H](CC(C)C)NC(=O)[C@H](CO)NC(=O)[C@H](Cc1cnc[nH]1)NC(=O)[C@@H](NC(=O)[C@H](CC(C)C)NC(=O)[C@H](CO)NC(=O)[C@@H](NC(=O)[C@@H](N)Cc1ccc(O)cc1)[C@@H](C)O)[C@@H](C)CC)C(=O)N[C@@H](CCC(=O)O)C(=O)N[C@@H](CCC(=O)O)C(=O)N[C@@H](CO)C(=O)N[C@@H](CCC(N)=O)C(=O)N[C@@H](CC(N)=O)C(=O)N[C@@H](CCC(N)=O)C(=O)N[C@@H](CCC(N)=O)C(=O)N[C@@H](CCC(=O)O)C(=O)N[C@@H](CCCCN)C(=O)N[C@@H](CCC(N)=O)C(=O)N[C@@H](CCC(=O)O)C(=O)N[C@@H](CCCCN)C(=O)N[C@@H](CCC(=O)O)C(=O)N[C@@H](CC(C)C)C(=O)N[C@@H](CCSC)C(=O)N[C@@H](CCC(=O)O)C(=O)N[C@@H](CC(C)C)C(=O)N[C@@H](CCC(=O)O)C(=O)N[C@@H](CCCNC(=N)N)C(=O)N[C@@H](Cc1c[nH]c2ccccc12)C(=O)NCC(=O)N[C@@H](CO)C(=O)N[C@@H](CCSC)C(=O)N[C@@H](CC(C)C)C(=O)N[C@@H](CCCCN)C(=O)N[C@@H](CS)C(=O)N[C@@H](Cc1ccccc1)C(=O)O (H-YTSLIHSLIEESQNQQEKQEKELMELERWGSMLKCF-OH)
- Kd [8]: ≤ 155 nM
